Data: PubChem BioAssay
A number with no mark means an inactive call. Inconclusive results are not listed. Activity calls are given as the source filed them.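 Rule for the calls, unless noted: active = RAM network inhibition above 8.4% in each of two replicates, 3 SD over the compound average; inconclusive = above 8.4% inhibition in only one replicate; inactive = 8.4% inhibition or less in each replicate.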

Legend:
[1] = OD615 S. cerevisiae growth inhibition, permissive medium, pilot counter-assay, permissive growth control for S. cerevisiae lifespan shortening project (AID 705;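 active = growth inhibition above 25% in both replicates, a cutoff set 3 SD above the mean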); conditions: OD615, 24 h, at 10 µM, stronger effect = higher value
Outline: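 assay system = Saccharomyces cerevisiae strain carrying genetically modified DeaD replicative-lifespan system | medium = SC raffinose/galactose permissive medium | dosing = 10 µM single dose, 0.25% DMSO | schedule = 24 h compound exposure at 30 °C after 4 h pre-growth | measured by = OD at 615 nm | read-out basis = growth inhibition from lowered OD615 after 24 h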

[2] = Restrictive medium S. cerevisiae growth inhibition, OD615, pilot screen of yeast lifespan reduction project, restrictive growth control (AID 706;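 active = growth inhibition above a set limit, 3 SD over mean compound inhibition, in both replicates, cut at about 43% in these data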;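 note: modified DeaD lifespan yeast strain shifted to restrictive glucose medium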); conditions: OD615, 48 h, at 10 µM, stronger effect = higher value
Outline: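 Buffer or medium: CSMM-D glucose medium. Material: genetically modified Saccharomyces cerevisiae, DeaD replicative lifespan assay strain. Times: 48 h compound exposure at 30 °C. Measured by: optical density at 615 nm.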

[3] = viability gain of MRP-1-high H69AR cells under doxorubicin, pilot screen, MRP-1 activator project, CellTiter-Glo, duplicate (AID 807;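 active = viability increase at or above a cutoff of the median across tested compounds plus 3 SD, cut at about 8.5% in these data, passing the limit was not always enough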;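 note: compound pretreatment 18-22 h then 72 h combined with doxorubicin; 0% = doxorubicin alone and 100% = vehicle without doxorubicin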); conditions: H69AR viability with doxorubicin, CellTiter-Glo luminescence; at 10 µM; stronger effect = higher value
[4] = growth suppression of beta-catenin knockout HCT116, pilot screen, human colon tumor cells (AID 823;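 active = cell viability at or below a set limit in both duplicate runs, the limit being the all-compound median minus 4 SD, cut at about 23% in these data, passing the limit was not always enough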;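 note: 0% = wells killed by 20 µM Hyamine and 100% = untreated DMSO cell wells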); conditions: CellTiter-Glo, 60 h, at 10 µM, stronger effect = lower value
[5] = growth suppression of PTEN-deleted HCT116, pilot screen, cell-based, HCT116 clonal line, CellTiter-Glo (AID 824;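 active = viability at or below 27.92% in each of two runs, the all-compound median minus 4 SD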;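 note: 0% = 20 µM Hyamine control and 100% = vehicle cell control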); conditions: 60 h, at 10 µM, stronger effect = lower value
[6] = inhibitors of the yeast RAM network, pilot screen, dse1pr::URA3 reporter, 5-FOA selection (AID 869;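 active = inhibition over a set limit, the all-compound mean plus 3 SD, in both replicate runs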;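 note: 0% = DMSO wells with no growth and 100% = 10 µM 1-NA-PP1 with full growth; RAM network block rescues cells from 5-FOA so hits raise OD615 growth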); conditions: S. cerevisiae dse1pr::URA3 5-FOA growth, OD615, 2 d; at 10 µM; stronger effect = higher value; strain carries analog-sensitive mutant Cbk1 kinase
[7] = RAM signaling pathway blockade in yeast – S. cerevisiae, Pdr1DBD-CYC8 efflux-inhibited sensitized strain, primary screen (AID 1298);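 note: 0% = DMSO untreated cells without growth and 100% = 10 µM 1-NA-PP1 full growth; higher means more yeast growth rescued from 5-FOA killing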; conditions: S. cerevisiae cbk1-as DSE1-URA3 strain, 5-FOA growth OD615, 2 d; at 50 µM; stronger effect = higher value

Row | SMILES | growth inhibition [1] [%] | growth inhibition [2] [%] | viability increase [3] [%] | viability [4] | viability [5] | inhibition [6] [%] | RAM network inhibition [7] [%]
1 | Cc1cccc(-n2ncc3c(N(C)Cc4ccccc4)ncnc32)c1 | -2.16 | -0.895 | 5.35 | 109% | 88.7% | 0.7 | 4.33
2 | c1cn(CCCNc2ncnc3nc[nH]c23)cn1 | -7.59 | -16.1 | -1.91 | 111% | 96.2% | 0.895 | 2.98
3 | Cc1ccc(N(C(=O)c2cccs2)C2C=CS(=O)(=O)C2)cc1 (stereo not drawn) | -11.1 | -10.6 | -2.23 | 98.3% | 94% | 1.96 | 1.19
4 | Cc1cc(Nc2ncc(Cl)cc2Cl)n(-c2ccccn2)n1 | -1.14 | 3.23 | -5.35 | 89.3% | 76.5% | 1.93 | 4.08
5 | COc1ccc(C/C(N)=N/n2cnnc2)cc1 | 2.64 | -3.72 | 0.39 | 100% | 106% | 0.64 | 3.02
6 | O=C(CSc1nnc(COc2ccccc2)o1)Nc1nccs1 | 6.56 | 4.11 | -2.31 | 95.6% | 96.4% | 1.78 | 3.24
7 | CCOc1ccc(C2CC(c3ccc(F)cc3)Nc3nc(N)nn32)cc1 (stereo not drawn) | 4.3 | 6.27 | 2.97 | 105% | 101% | 0.7 | 0.88
8 | CCN(CC)CCN1C(=O)C2C3c4ccccc4C(c4ccccc43)C2C1=O (stereo not drawn) | -2.27 | -2.01 | -2.46 | 96.5% | 95.4% | 0.035 | 1.71
9 | COC(=O)c1ccc(C2c3c(oc4cc(C)c(C)cc4c3=O)C(=O)N2CCCN(C)C)cc1 (stereo not drawn) | -7.92 | -7.88 | -2.2 | 93.8% | 87.7% | 0.34 | 3.78
10 | Cc1cc(OCC(=O)Nc2cc(-c3nn4c(C)nnc4s3)ccc2C)ccc1Cl | 2.82 | 27.5 | -0.6 | 95.6% | 82% | 2.49 | 6.32
11 | CCN(CCNC(=O)Cn1cc2c(n1)CCCC2)c1ccccc1 | -4.85 | -6.55 | 0.42 | 109% | 93.5% | 2.4 | 0.1
12 | Cc1ccc(C)c(-n2c(Cc3cc(=O)[nH]c(=O)[nH]3)nnc2SC(C)C)c1 | 0.205 | 11.1 | -3.19 | 97.7% | 89.9% | 1.74 | 0.84
13 | Cc1ccc(S(=O)(=O)n2ccnc2)cc1C | -7.98 | -8.12 | -0.49 | 96.1% | 88.9% | 1.86 | 2.35
14 | CCc1cc(C(=O)Cc2ccc(F)cc2)c(O)cc1O | -1.34 | -3.73 | -3.8 | 98.8% | 86.5% | 0.665 | -2.4
15 | COCCNC(=O)CS(=O)Cc1nc(-c2ccc(OC)cc2)oc1C (stereo not drawn) | -9.42 | -4.61 | 0.42 | 103% | 95.2% | 1.11 | 0.85
16 | O=C(c1cncc(Br)c1)N1CCN(c2ccc(N3CCOCC3)nn2)CC1 | -0.43 | 8.3 | -2.32 | 98.1% | 98.5% | 0.48 | 4.09
17 | CCOC(=O)c1c(NC(=O)c2cc(C3CC3)on2)sc(C(C)=O)c1C | -3.19 | 0.635 | -1.49 | 104% | 93.3% | 1.64 | -0.58
18 | COc1ccc(C2C(C(=O)Nc3cc(C)on3)c3ccccc3C(=O)N2C)cc1OC (stereo not drawn) | -4.48 | 2.73 | 0.61 | 102% | 99.4% | 1.24 | 4.64
19 | CC1(C)CC(=O)C(C=NC2CCCCC2)=C(O)C1 | 0.43 | -1.72 | -1.23 | 98.7% | 94.8% | 1.33 | -1.28
20 | CCOC(=O)c1ccc(Nc2cc(C)nc(-c3ccccc3O)n2)cc1 | -6.03 | -3.53 | 1.42 | 78.5% | 75.8% | -0.345 | 1.54
21 | Cc1c(C(=O)N2CCCCC2)sc(N)c1C#N | 4.06 | 4.32 | -0.95 | 96% | 95.2% | -0.355 | 1.18
22 | Cc1ccccc1-n1c(=O)cc(N2CCCCCC2)[nH]c1=O | -4.08 | -0.93 | -2.23 | 99.9% | 98.1% | 2.07 | 6.58
23 | COC(=O)C(C(=O)OC)C(C(=O)OC)C(C(=O)OC)C(=O)OC | -6.07 | -6.78 | -1.54 | 97.2% | 92.6% | 0.42 | -1.61
24 | CCCCCn1c(N2CCC(Cc3ccccc3)CC2)nc2c1c(=O)[nH]c(=O)n2C | -14.9 | -29.9 | -8.6 | 15.1% (active) | 12.8% (active) | 1.22 | 7.3
